Reference: ChEMBL document CHEMBL1134681, “Pseudoproline-containing analogues of morphiceptin and endomorphin-2: evidence for a cis Tyr-Pro amide bond in the bioactive conformation” (J Med Chem, 2001)

Tests used:
[1] = species on record: Cavia porcellus; assay: In vitro inhibition of electrically evoked contractions of GPI (Guinea pig ileum); type: functional
[2] = species on record: Mus musculus; assay: In vitro inhibition of electrically evoked contractions of MVD (Mouse vas deferens); type: functional
[3] = target: Delta-type opioid receptor (Rattus norvegicus, UniProt P33533); assay: Binding affinity towards delta receptor in rat brain using [3H]DSLET; type: tissue-based
[4] = target: T1, Mu-type opioid receptor (Rattus norvegicus, UniProt P33535); assay: (§1) Binding affinity towards mu receptor in rat brain using [3H]DAMGO; type: tissue-based
[5] = species on record: Cavia porcellus; assay: In vitro inhibition of electrically evoked contractions of GPI (Guinea pig ileum) relative to [Leu5]-enkephalin; type: functional
[6] = species on record: Mus musculus; assay: In vitro inhibition of electrically evoked contractions of MVD (Mouse vas deferens) relative to [Leu5]-enkephalin; type: functional
[7] = Ratio of inhibition of electrically evoked contractions of mouse vas deferens and inhibition of electrically evoked contractions of guinea pig ileum; IC50 ratio; type: functional
Procedure, shortened: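 Ratio of normalized IC50 values from electrically stimulated mouse vas deferens versus guinea pig ileum.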

[8] = target: T1, Mu-type opioid receptor; assay: as §1; type: tissue-based; remark: listed apart in the source
Procedure, shortened: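 Rat brain membranes; competitive displacement of [³H]DAMGO (0.72 nM; Kd 1.3 nM), incubated 2 h at 0 °C. IC50 taken from log dose–displacement curves, converted to Ki by Cheng–Prusoff.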

[9] = species on record: Cavia porcellus; assay: in vitro inhibition of electrically evoked contractions of GPI (Guinea pig ileum); type: functional
[10] = species on record: Mus musculus; assay: in vitro inhibition of electrically evoked contractions of MVD (Mouse vas deferens); type: functional
[11] = species on record: Cavia porcellus; assay: in vitro inhibition of electrically evoked contractions of GPI (Guinea pig ileum) relative to [Leu5]-enkephalin; type: functional
Procedure, shortened: (§2)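 Electrically stimulated isolated tissue (guinea pig ileum or mouse vas deferens), with inhibition of evoked contractions as read-out. […] IC50 values were taken from these curves and normalized to that standard by a published procedure.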

[12] = species on record: Mus musculus; assay: in vitro inhibition of electrically evoked contractions of MVD (Mouse vas deferens) relative to [Leu5]-enkephalin; type: functional; procedure, shortened: as §2

T1 sequence (P33535 whole entry): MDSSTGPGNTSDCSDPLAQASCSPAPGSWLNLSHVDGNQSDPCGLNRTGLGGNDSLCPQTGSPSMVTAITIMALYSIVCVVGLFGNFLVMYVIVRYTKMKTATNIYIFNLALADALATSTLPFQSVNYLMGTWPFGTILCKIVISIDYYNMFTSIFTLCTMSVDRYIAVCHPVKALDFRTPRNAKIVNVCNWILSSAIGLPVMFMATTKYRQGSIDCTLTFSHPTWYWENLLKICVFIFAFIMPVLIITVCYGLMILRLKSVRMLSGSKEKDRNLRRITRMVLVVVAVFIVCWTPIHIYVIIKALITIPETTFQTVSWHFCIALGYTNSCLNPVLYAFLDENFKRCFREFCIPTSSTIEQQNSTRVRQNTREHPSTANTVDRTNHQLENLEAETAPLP
Chain of Delta-type opioid receptor (P33533 whole entry): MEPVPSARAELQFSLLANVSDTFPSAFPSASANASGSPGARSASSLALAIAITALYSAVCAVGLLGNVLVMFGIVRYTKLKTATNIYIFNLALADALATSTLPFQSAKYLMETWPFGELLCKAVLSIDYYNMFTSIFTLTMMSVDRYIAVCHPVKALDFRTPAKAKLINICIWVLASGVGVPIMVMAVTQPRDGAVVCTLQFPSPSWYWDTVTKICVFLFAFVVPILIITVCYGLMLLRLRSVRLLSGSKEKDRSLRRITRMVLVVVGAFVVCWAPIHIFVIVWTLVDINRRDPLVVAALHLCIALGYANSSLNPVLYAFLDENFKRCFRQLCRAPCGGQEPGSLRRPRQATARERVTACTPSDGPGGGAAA

## NC(=O)[C@@H]1CCCN1C(=O)[C@@H](Cc1ccccc1)NC(=O)[C@@H]1CSCN1C(=O)[C@@H](N)Cc1ccc(O)cc1 [listing 1 of 2 here]
[1]
  IC50: 74.5 nM
[2]
  IC50: 190 nM
[3]
  Ki: 2450 nM
[4]
  Ki: 8.57 nM

## NC(=O)[C@@H]1CCCN1C(=O)[C@@H](Cc1ccccc1)NC(=O)[C@@H]1CSCN1C(=O)[C@@H](N)Cc1ccc(O)cc1 [listing 2 of 2 here]
[5]
  Relative potency: 3.3
[6]
  Relative potency: 0.06
[7]
  Ratio: 5.45

## CC1(C)SC[C@@H](C(=O)N[C@H](Cc2ccccc2)C(=O)N2CCC[C@H]2C(N)=O)N1C(=O)[C@@H](N)Cc1ccc(O)cc1 [listing 1 of 2 here]
[1]
  IC50: 246 nM
[2]
  IC50: 1420 nM
[3]
  Ki: > 10000 nM
[4]
  Ki: 37.7 nM

## CC1(C)SC[C@@H](C(=O)N[C@H](Cc2ccccc2)C(=O)N2CCC[C@H]2C(N)=O)N1C(=O)[C@@H](N)Cc1ccc(O)cc1 [listing 2 of 2 here]
[5]
  Relative potency: 1
[6]
  Relative potency: 0.00803

## NC(=O)[C@@H]1CCCN1C(=O)[C@@H](Cc1ccccc1)NC(=O)[C@@H]1COCN1C(=O)[C@@H](N)Cc1ccc(O)cc1 [listing 1 of 2 here]
[1]
  IC50: 470 nM
[2]
  IC50: 1020 nM
[3]
  Ki: > 10000 nM
[4]
  Ki: 58.9 nM

## NC(=O)[C@@H]1CCCN1C(=O)[C@@H](Cc1ccccc1)NC(=O)[C@@H]1COCN1C(=O)[C@@H](N)Cc1ccc(O)cc1 [listing 2 of 2 here]
[5]
  Relative potency: 0.523
[6]
  Relative potency: 0.0112

## CC1(C)OC[C@@H](C(=O)N[C@H](Cc2ccccc2)C(=O)N2CCC[C@H]2C(N)=O)N1C(=O)[C@@H](N)Cc1ccc(O)cc1 [listing 1 of 2 here]
[1]
  IC50: 860 nM
[2]
  IC50: 851 nM
[3]
  Ki: > 10000 nM
[4]
  Ki: 96.5 nM

## CC1(C)OC[C@@H](C(=O)N[C@H](Cc2ccccc2)C(=O)N2CCC[C@H]2C(N)=O)N1C(=O)[C@@H](N)Cc1ccc(O)cc1 [listing 2 of 2 here]
[5]
  Relative potency: 0.286
[6]
  Relative potency: 0.0134
[7]
  Ratio: 2.17

## NC(=O)[C@H](Cc1ccccc1)NC(=O)[C@H](Cc1ccccc1)NC(=O)[C@@H]1CSCN1C(=O)[C@@H](N)Cc1ccc(O)cc1 [listing 1 of 2 here]
[1]
  IC50: 22.2 nM
[2]
  IC50: 138 nM
[3]
  Ki: 1980 nM
[4]
  Ki: 6.41 nM

## NC(=O)[C@H](Cc1ccccc1)NC(=O)[C@H](Cc1ccccc1)NC(=O)[C@@H]1CSCN1C(=O)[C@@H](N)Cc1ccc(O)cc1 [listing 2 of 2 here]
[5]
  Relative potency: 11.1
[6]
  Relative potency: 0.0826
[7]
  Ratio: 6.22

## CC1(C)SC[C@@H](C(=O)N[C@@H](Cc2ccccc2)C(=O)N[C@@H](Cc2ccccc2)C(N)=O)N1C(=O)[C@@H](N)Cc1ccc(O)cc1 [listing 1 of 2 here]
[1]
  IC50: 502 nM
[3]
  Ki: > 10000 nM
[8]
  Ki: 50.4 nM

## CC1(C)SC[C@@H](C(=O)N[C@@H](Cc2ccccc2)C(=O)N[C@@H](Cc2ccccc2)C(N)=O)N1C(=O)[C@@H](N)Cc1ccc(O)cc1 [listing 2 of 2 here]
[5]
  Relative potency: 0.49
[6]
  Inhibition: 26%

## CC1(C)OC[C@@H](C(=O)N[C@@H](Cc2ccccc2)C(=O)N[C@@H](Cc2ccccc2)C(N)=O)N1C(=O)[C@@H](N)Cc1ccc(O)cc1 [listing 1 of 2 here]
[1]
  IC50: 305 nM
[2]
  IC50: 606 nM
[3]
  Ki: > 10000 nM
[4]
  Ki: 46.9 nM

## CC1(C)OC[C@@H](C(=O)N[C@@H](Cc2ccccc2)C(=O)N[C@@H](Cc2ccccc2)C(N)=O)N1C(=O)[C@@H](N)Cc1ccc(O)cc1 [listing 2 of 2 here]
[5]
  Relative potency: 0.807
[6]
  Relative potency: 0.0188
[7]
  Ratio: 1.99

## NC(=O)[C@H](Cc1ccccc1)NC(=O)[C@H](Cc1ccccc1)NC(=O)[C@@H]1COCN1C(=O)[C@@H](N)Cc1ccc(O)cc1 [listing 1 of 2 here]
[1]
  IC50: 41.7 nM
[2]
  IC50: 151 nM
[3]
  Ki: > 4000 nM
[4]
  Ki: 7.86 nM

## NC(=O)[C@H](Cc1ccccc1)NC(=O)[C@H](Cc1ccccc1)NC(=O)[C@@H]1COCN1C(=O)[C@@H](N)Cc1ccc(O)cc1 [listing 2 of 2 here]
[5]
  Relative potency: 5.9
[6]
  Relative potency: 0.0755
[7]
  Ratio: 3.62

## NC(=O)[C@@H]1CCCN1C(=O)C(Cc1ccccc1)NC(=O)[C@H]1CCCN1C(=O)[C@@H](N)Cc1ccc(O)cc1 (stereo in doubt) [listing 1 of 2 here]
[9]
  IC50: 109 nM
[10]
  IC50: 594 nM
[3]
  Ki: > 10000 nM

## NC(=O)[C@@H]1CCCN1C(=O)C(Cc1ccccc1)NC(=O)[C@H]1CCCN1C(=O)[C@@H](N)Cc1ccc(O)cc1 (stereo in doubt) [listing 2 of 2 here]
[11]
  Relative potency: 2.26
[12]
  Relative potency: 0.0192

## NC(=O)[C@H](Cc1ccccc1)NC(=O)[C@H](Cc1ccccc1)NC(=O)[C@@H]1CCCN1C(=O)[C@@H](N)Cc1ccc(O)cc1 [ENDOMORPHIN 2]
[9]
  IC50: 7.71 nM
[10]
  IC50: 15.3 nM

## CC(C)C[C@H](NC(=O)[C@H](Cc1ccccc1)NC(=O)CNC(=O)CNC(=O)[C@@H](N)Cc1ccc(O)cc1)C(N)=O [[LEU5]ENKEPHALIN]
[9]
  IC50: 246 nM
[10]
  IC50: 11.4 nM
